Molecules are shown by their SMILES. The source made the active and inactive calls. The calls are words filed in the database; no cut-off is given here. A value given as a limit tells only on which side of the number the result lay.

This passage reports Intrinsic activity, Ke and Ratio Ke results from ChEMBL document CHEMBL3813631, “Design, synthesis, and pharmacological evaluation of JDTic analogs to examine the significance of replacement of the 3-hydroxyphenyl group with pyridine or thiophene bioisosteres” (Bioorg Med Chem, 2016).

Assay [1] addresses Mu-type opioid receptor (Homo sapiens) (UniProt P35372). The assay is described as follows: Intrinsic activity at human mu opioid receptor expressed in CHO cell membrane assessed as increase in [35S]GTPgammaS binding at 10 uM after 1 hr by scintillation counting method. Format: functional, cell membranes.
In assay [2] the target is Delta-type opioid receptor (Homo sapiens) (UniProt P41143). The assay is described as follows: Intrinsic activity at human delta opioid receptor expressed in CHO cell membrane assessed as increase in [35S]GTPgammaS binding at 10 uM after 1 hr by scintillation counting method. Type of assay: functional, cell membranes.
The target of assay [3] is Kappa-type opioid receptor (Homo sapiens) (UniProt P41145). Nature of the assay: Intrinsic activity at human kappa opioid receptor expressed in CHO cell membrane assessed as increase in [35S]GTPgammaS binding at 10 uM after 1 hr by scintillation counting method. Format: functional, cell membranes.
The target is the same in assay [4]. The assay is described as follows: Antagonist activity at human kappa opioid receptor expressed in CHO cell membrane assessed as inhibition of U69,593-induced [35S]GTPgammaS binding after 1 hr by scintillation counting method. Type of assay: functional, cell membranes. Summed up: (§1)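 Antagonist Ke values were obtained from [35S]GTPγS binding at each opioid receptor. Each value is the mean ± SEM of at least three independent experiments, and each experiment was run in duplicate.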

For assay [5], the system named is CHO. The assay is described as follows: Selectivity ratio of Ke for human mu opioid receptor expressed in CHO cell membrane to Ke for human kappa opioid receptor expressed in CHO cell membrane. Format: cell-based.
For assay [6], the system named is CHO. The assay is described as follows: Selectivity ratio of Ke for human delta opioid receptor expressed in CHO cell membrane to Ke for human kappa opioid receptor expressed in CHO cell membrane. Type of assay: cell-based.
Assay [7] addresses Mu-type opioid receptor (Homo sapiens) (UniProt P35372). Nature of the assay: Antagonist activity at human mu opioid receptor expressed in CHO cell membrane assessed as inhibition of DAMGO-induced [35S]GTPgammaS binding after 1 hr by scintillation counting method. Format: functional, cell membranes. Summed up: as §1
Assay [8] deals with Delta-type opioid receptor (Homo sapiens) (UniProt P41143). The assay is described as follows: Antagonist activity at human delta opioid receptor expressed in CHO cell membrane assessed as inhibition of DPDPE-induced [35S]GTPgammaS binding after 1 hr by scintillation counting method. Format: functional, cell membranes. In short, it runs like this: as §1

Chain of Mu-type opioid receptor (Homo sapiens) (P35372 whole entry): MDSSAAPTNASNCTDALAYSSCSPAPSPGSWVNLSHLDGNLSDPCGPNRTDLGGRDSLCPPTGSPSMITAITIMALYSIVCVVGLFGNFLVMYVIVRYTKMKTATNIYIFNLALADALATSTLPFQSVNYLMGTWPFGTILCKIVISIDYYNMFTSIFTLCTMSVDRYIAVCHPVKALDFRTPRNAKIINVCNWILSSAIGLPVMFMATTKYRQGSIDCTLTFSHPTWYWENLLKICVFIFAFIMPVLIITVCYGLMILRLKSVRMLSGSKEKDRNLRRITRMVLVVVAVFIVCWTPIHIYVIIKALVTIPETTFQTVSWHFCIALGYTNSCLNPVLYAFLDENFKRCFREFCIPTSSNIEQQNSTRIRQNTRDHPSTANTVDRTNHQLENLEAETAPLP
Chain of Delta-type opioid receptor (Homo sapiens) (P41143 whole entry): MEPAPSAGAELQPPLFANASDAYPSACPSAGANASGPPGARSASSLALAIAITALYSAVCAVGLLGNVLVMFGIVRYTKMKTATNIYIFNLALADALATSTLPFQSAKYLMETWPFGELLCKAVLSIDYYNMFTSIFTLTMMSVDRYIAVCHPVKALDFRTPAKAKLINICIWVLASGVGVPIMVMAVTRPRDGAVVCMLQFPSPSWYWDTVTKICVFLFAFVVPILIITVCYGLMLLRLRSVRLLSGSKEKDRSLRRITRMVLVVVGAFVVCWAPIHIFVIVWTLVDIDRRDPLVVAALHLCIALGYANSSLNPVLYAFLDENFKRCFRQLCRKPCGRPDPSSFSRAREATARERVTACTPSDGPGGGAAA
Chain of Kappa-type opioid receptor (Homo sapiens) (P41145 whole entry): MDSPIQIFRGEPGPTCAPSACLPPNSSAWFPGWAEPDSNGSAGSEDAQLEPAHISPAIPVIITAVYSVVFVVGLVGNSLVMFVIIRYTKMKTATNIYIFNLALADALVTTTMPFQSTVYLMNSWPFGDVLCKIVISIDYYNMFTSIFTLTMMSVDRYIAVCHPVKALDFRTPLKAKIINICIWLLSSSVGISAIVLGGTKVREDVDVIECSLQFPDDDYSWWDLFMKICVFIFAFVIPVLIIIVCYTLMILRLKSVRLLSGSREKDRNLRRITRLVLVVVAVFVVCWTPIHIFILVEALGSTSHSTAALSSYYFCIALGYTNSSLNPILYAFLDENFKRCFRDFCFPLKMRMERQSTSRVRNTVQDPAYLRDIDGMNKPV

On to `CC(C)[C@@H](CN1CCC(C)(c2cccnc2)CC1)NC(=O)[C@H]1Cc2ccc(O)cc2CN1`, for which the Intrinsic activity result in assay [1], in assay [2] and in assay [3] was “inactive” in each case. Moreover, the Ke in assay [4] amounted to 0.18 nM. Besides, the Ratio Ke with CHO [5] was 273; in the assay with CHO [6], > 16700.

As to `CC(C)[C@@H](CN1CCC(C)(c2ccncc2)CC1)NC(=O)[C@H]1Cc2ccc(O)cc2CN1`, the Intrinsic activity result in assay [1], in assay [2] and in assay [3] was “inactive” each time. Also, the Ke in assay [4] was 1.75 nM. For the same molecule, the results for the Ratio Ke with CHO [5] and in the assay with CHO [6] were 88 and 1430, respectively.

With `CC(C)[C@@H](CN1CCC(c2ccncc2)CC1)NC(=O)[C@H]1Cc2ccc(O)cc2CN1`, the Intrinsic activity result in assay [1], in assay [2] and in assay [3] was “inactive” each time. Further, the Ke in assay [4] was 0.51 nM. Moreover, the Ratio Ke in the assay with CHO [5] came out at 112; with CHO [6] it was 1350.

Take `CC(C)[C@@H](CN1CCC(c2ccccc2)CC1)NC(=O)[C@H]1Cc2ccc(O)cc2CN1`: the results for the Ratio Ke in the assay with CHO [5] and in the assay with CHO [6] were 77 and 5510, respectively.

`CC(C)[C@@H](CN1CCC(c2cccnc2)CC1)NC(=O)[C@H]1Cc2ccc(O)cc2CN1`: the Intrinsic activity result in assay [1], in assay [2] and in assay [3] was “inactive” in each case. The Ke in assay [4] is 0.51 nM. For the same molecule, the Ratio Ke was 89 with CHO [5] and 2240 in the assay on CHO [6].

On to `CC(C)[C@@H](CN1CCC(c2ccsc2)CC1)NC(=O)[C@H]1Cc2ccc(O)cc2CN1`, for which the Intrinsic activity entry in assay [1], in assay [2] and in assay [3] was “inactive” in each case. For the same molecule, the Ke in assay [7] was found to be 3.93 nM; in assay [8], 118 nM; in assay [4], 0.12 nM. Also, the Ratio Ke in the assay with CHO [5] came to 33; with CHO [6], 983.

Turning to `CC(C)[C@@H](CN1CCC(c2ccccn2)CC1)NC(=O)[C@H]1Cc2ccc(O)cc2CN1`, the Intrinsic activity entry in assay [1], in assay [2] and in assay [3] was “inactive” each time. In assay [4], the Ke turned out to be 0.43 nM. In addition, the results for the Ratio Ke in the assay on CHO [5] and in the assay on CHO [6] were 33 and 1370, respectively.
